Assay [1] deals with T1, Opioid receptor (Mus musculus) (UniProt P42866+P32300+P33534). Kind of assay: (§1) Inhibition of [3H]dihydromorphine binding to mouse brain membranes as percentage of Opioid receptor occupancy.
The target in assay [2] is T1, Opioid receptor (Mus musculus). Description: Binding to mouse brain membranes expressed as percentage of Opioid receptors occupancy determined from difference in specific binding of [3H]dihydromorphine obtained prewashed. The following applies: Membrane. The essentials: (§2)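 Applies to membranes washed before ligand exposure. Mouse brain membranes in Hepes buffer pH 7.4 are incubated with ligand for 30 min at 25 °C. Occupancy is taken from the reduction in specific binding of [3H]dihydromorphine (2 nM final, 20 min at 25 °C; nonspecific binding with 1 µM naltrexone) versus a ligand-free control. Mean ± SD of triplicates.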

For assay [3] the target is unchanged. Description: Binding to mouse brain membranes expressed as percentage of Opioid receptors occupancy determined from difference in specific binding of [3H]dihydromorphine obtained after 10 wash procedures. The settings on record: Membrane. An outline of the steps: (§3)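 Male mouse brain (minus cerebellum) membranes in pH 7.4 Hepes buffer are exposed to ligand for 30 min at 25 °C, then centrifuged and washed 10 times (resuspended in Hepes, 10 min at 37 °C, recentrifuged). Pellets are labelled with 2 nM final [3H]dihydromorphine for 20 min at 25 °C; 1 µM naltrexone defines nonspecific binding. Occupancy is the loss of specific binding versus a ligand-free control treated identically, counted by scintillation. Mean ± SD of triplicates.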

The target is the same in assay [4]. Described as §1. The source holds these as a separate data set.
The target is the same in assay [5]. Description: Binding to mouse brain membranes expressed as percentage of receptor occupancy determined from difference in specific binding of [3H]dihydromorphine obtained after 3 wash procedures. The settings on record: Membrane. An outline of the steps: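 Mouse forebrain membranes in Hepes buffer, pH 7.4, are incubated with ligand for 30 min at 25 °C, then given 3 wash cycles, each a 10 min resuspension at 37 °C followed by centrifugation. Residual occupancy is measured with 2 nM [3H]dihydromorphine (20 min, 25 °C; nonspecific binding with 1 µM naltrexone) as the drop in specific binding relative to a washed control without ligand. Mean ± SD, triplicate.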

The target is the same in assay [6]. Description: Binding to mouse brain membranes expressed as percentage of receptor occupancy determined from difference in specific binding of [3H]dihydromorphine obtained after 10 wash procedures. The following applies: Membrane. An outline of the steps:
as §3

The target is the same in assay [7]. Description: Binding to mouse brain membranes expressed as percentage of receptor occupancy determined from difference in specific binding of [3H]dihydromorphine obtained after 5 wash procedures. The following applies: Membrane. An outline of the steps: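 Ligand pretreatment of male mouse brain membranes runs 30 min at 25 °C, followed by 5 washes in Hepes buffer pH 7.4 (10 min at 37 °C each, then recentrifuged). Specific binding of 2 nM [3H]dihydromorphine (20 min at 25 °C, minus binding with 1 µM naltrexone) is compared with an identically washed ligand-free control to give percent occupancy. Triplicate, mean ± SD.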

Assay [8] shares this target. Kind of assay: Binding to mouse brain membranes expressed as percentage of receptor occupancy determined from difference in specific binding of [3H]dihydromorphine obtained prewashed. The settings on record: Membrane. An outline of the steps: as §2

SMILES strings stand for the structures.

T1 sequence (P32300 whole entry, looked up): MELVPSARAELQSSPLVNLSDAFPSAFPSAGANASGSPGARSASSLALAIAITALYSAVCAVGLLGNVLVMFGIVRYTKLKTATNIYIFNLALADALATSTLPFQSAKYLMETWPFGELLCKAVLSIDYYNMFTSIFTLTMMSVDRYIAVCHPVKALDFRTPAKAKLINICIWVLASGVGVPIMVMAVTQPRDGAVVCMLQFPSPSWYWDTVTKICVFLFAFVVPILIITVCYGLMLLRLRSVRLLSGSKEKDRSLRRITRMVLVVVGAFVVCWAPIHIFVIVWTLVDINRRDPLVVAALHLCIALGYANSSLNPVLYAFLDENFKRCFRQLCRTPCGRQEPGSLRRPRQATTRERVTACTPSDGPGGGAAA
T1 sequence (P33534 whole entry, looked up): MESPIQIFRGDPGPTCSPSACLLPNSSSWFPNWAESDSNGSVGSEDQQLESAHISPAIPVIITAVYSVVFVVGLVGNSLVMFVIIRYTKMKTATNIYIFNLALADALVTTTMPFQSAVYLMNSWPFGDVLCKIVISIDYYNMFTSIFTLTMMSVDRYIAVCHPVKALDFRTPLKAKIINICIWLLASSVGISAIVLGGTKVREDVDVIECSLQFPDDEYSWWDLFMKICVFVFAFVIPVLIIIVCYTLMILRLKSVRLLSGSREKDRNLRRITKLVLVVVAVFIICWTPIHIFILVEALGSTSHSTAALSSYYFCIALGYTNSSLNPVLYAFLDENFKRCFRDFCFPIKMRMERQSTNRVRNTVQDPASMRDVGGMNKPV
T1 sequence (P42866 whole entry, looked up): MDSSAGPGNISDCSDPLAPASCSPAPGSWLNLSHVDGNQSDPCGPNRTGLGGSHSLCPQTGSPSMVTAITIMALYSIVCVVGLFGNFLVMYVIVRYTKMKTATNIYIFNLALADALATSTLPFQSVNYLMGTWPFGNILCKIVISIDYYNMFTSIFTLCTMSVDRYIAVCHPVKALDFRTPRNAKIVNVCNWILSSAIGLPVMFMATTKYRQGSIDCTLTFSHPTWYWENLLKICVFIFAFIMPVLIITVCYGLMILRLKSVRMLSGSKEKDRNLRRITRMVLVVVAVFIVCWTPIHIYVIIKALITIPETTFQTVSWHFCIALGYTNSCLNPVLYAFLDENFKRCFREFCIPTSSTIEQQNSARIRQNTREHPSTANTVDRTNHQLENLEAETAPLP

For the compound `CCCCC/C=C/C/C=C/CCCCCCCC(=O)N[C@H]1CC[C@@]2(O)[C@H]3Cc4ccc(O)c5c4[C@@]2(CCN3CC2CC2)[C@H]1O5`, the Receptor occupancy in assay [1] is 93%; in assay [2] it was 73%; in assay [3], 46%; in assay [4], 93%.

Turning to `CCCCCCCCCCCCCCCC(=O)NN[C@@H]1CC[C@@]2(O)[C@H]3Cc4ccc(O)c5c4[C@@]2(CCN3CC2CC2)[C@H]1O5`, the values for the Receptor occupancy in assay [1] and in assay [4] were 2% and 33%, respectively.

For the compound `CCCCCCCCCCCCCCCC(=O)N[C@@H]1CC[C@@]2(O)[C@H]3Cc4ccc(O)c5c4[C@@]2(CCN3CC2CC2)[C@H]1O5`, the Receptor occupancy stood at 58% in assay [1], 38% in assay [2], 2% in assay [3] and 93% in assay [4].

Regarding `CCCCC/C=C/C/C=C/CCCCCCCC(=O)N[C@@H]1CC[C@@]2(O)[C@H]3Cc4ccc(O)c5c4[C@@]2(CCN3CC2CC2)[C@H]1O5`, the Receptor occupancy in assay [1] came out at 96%; in assay [2] it was 84%; in assay [3], 53%; in assay [4], 94%.

In the case of `CC(=O)N[C@@H]1CC[C@@]2(O)[C@H]3Cc4ccc(O)c5c4[C@@]2(CCN3CC2CC2)[C@H]1O5`, the Receptor occupancy in assay [5] is 4%.

In the case of `CC/C=C/C/C=C/C/C=C/CCCCCCCC(=O)NN[C@@H]1CC[C@@]2(O)[C@H]3Cc4ccc(O)c5c4[C@@]2(CCN3CC2CC2)[C@H]1O5`, the Receptor occupancy in assay [1] turned out to be 46%; in assay [3], 38%; in assay [4], 93%.

In the case of `CCCCCCCCCCCCCCCCCC(=O)N[C@H]1CC[C@@]2(O)[C@H]3Cc4ccc(O)c5c4[C@@]2(CCN3CC2CC2)[C@H]1O5`, the Receptor occupancy was 42% in assay [1], 18% in assay [2], 6% in assay [3] and 77% in assay [4].

Turning to `CCCCCCCCCCCCCCCCCC(=O)NN[C@@H]1CC[C@@]2(O)[C@H]3Cc4ccc(O)c5c4[C@@]2(CCN3CC2CC2)[C@H]1O5`, the Receptor occupancy in assay [1] stood at 4%; in assay [4], 38%.

As to `CC/C=C/C/C=C/C/C=C/CCCCCCCC(=O)N[C@H]1CC[C@@]2(O)[C@H]3Cc4ccc(O)c5c4[C@@]2(CCN3CC2CC2)[C@H]1O5`, the Receptor occupancy in assay [1] worked out at 89%; in assay [2], 69%; in assay [3] it was 84%; in assay [4] it was 94%.

`CCCCCCCC/C=C/CCCCCCCC(=O)N[C@H]1CC[C@@]2(O)[C@H]3Cc4ccc(O)c5c4[C@@]2(CCN3CC2CC2)[C@H]1O5`: the Receptor occupancy was 54% in assay [1], 42% in assay [2], 21% in assay [3] and 98% in assay [4].

Take `CCCCCCCCCCCCCCCCCC(=O)N[C@@H]1CC[C@@]2(O)[C@H]3Cc4ccc(O)c5c4[C@@]2(CCN3CC2CC2)[C@H]1O5`: the Receptor occupancy in assay [1] was determined as 48%; in assay [2], 34%; in assay [3], 2%; in assay [4], 89%.

`CC(=O)N[C@H]1CC[C@@]2(O)[C@H]3Cc4ccc(O)c5c4[C@@]2(CCN3CC2CC2)[C@H]1O5`: in assay [5], the Receptor occupancy worked out at 2%.

For the compound `Oc1ccc2c3c1O[C@H]1/C(=N\N=C4/CC[C@@]5(O)[C@H]6Cc7ccc(O)c8c7[C@@]5(CCN6CC5CC5)[C@H]4O8)CC[C@@]4(O)[C@@H](C2)N(CC2CC2)CC[C@]314`, the results for the Receptor occupancy in assay [6], in assay [7] and in assay [5] were 2%, -1% and 35%, respectively.

Regarding `CC/C=C/C/C=C/C/C=C/CCCCCCCC(=O)N[C@@H]1CC[C@@]2(O)[C@H]3Cc4ccc(O)c5c4[C@@]2(CCN3CC2CC2)[C@H]1O5`, the Receptor occupancy was determined as 95% in assay [1], 85% in assay [2], 86% in assay [3] and 92% in assay [4].

As for `CCCCCCCC/C=C/CCCCCCCC(=O)N[C@@H]1CC[C@@]2(O)[C@H]3Cc4ccc(O)c5c4[C@@]2(CCN3CC2CC2)[C@H]1O5`, the Receptor occupancy in assay [1] amounted to 93%; in assay [2] it was 64%; in assay [3], 32%; in assay [4], 95%.

With `CCCCCCCCCCCCCCCC(=O)N[C@H]1CC[C@@]2(O)[C@H]3Cc4ccc(O)c5c4[C@@]2(CCN3CC2CC2)[C@H]1O5`, the Receptor occupancy in assay [6] was 3%; in assay [8], 24%; in assay [7], 35%; in assay [5], 85%.

The record behind these values is ChEMBL document CHEMBL1125274, “Persistent binding of fatty acyl derivatives of naltrexamine to opioid receptors” (J Med Chem, 1991).
